≈ marks a conversion by molar mass, not a printed value. Calls of active or inactive are those of the source. No cut-off for these calls is given here.
Tests used:
[1] = Terminal half life in male Balb/c mouse at 1 mg/kg, iv by LC-MS/MS analysis; format: ADME, organism-based; conditions: in vivo, read-out: beta t1/2 (converted)
Summary of the method: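 Balb/c mice dosed intravenously at 1 mg kg−1; plasma pharmacokinetic profile analysed for half-life, C0, AUC0−t and clearance.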

Staphylococcus aureus [2] = test: Additive antibacterial activity against Staphylococcus aureus ATCC 29213 assessed as fractional inhibitory concentration index at 0.02 ug/ml incubated up to 24 hrs in presence of rifampicin by checkerboard analysis; format: functional; conditions: dose 0.02 µg/ml
Summary of the method: (§1)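 Checkerboard microdilution in cation-adjusted MHB, done per CLSI. The compound and partner antibiotic were dissolved in DMSO. The antibiotic was serially diluted across the plate and the compound was twofold serially diluted into the wells to make the combinations. Each well received 0.1 ml of inoculum, a 0.5 McFarland suspension (1.5 × 10^8 CFU ml−1) diluted 1:100 in MHB. Plates were incubated 24 h at 37 °C, then read with Alamar blue (0.04%). FIC index was calculated.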

Escherichia coli = test: Antibacterial activity against Escherichia coli ATCC 25922 incubated for 24 hrs by Alamar blue staining based microdilution method; format: functional
Staphylococcus aureus [3] = test: Induction of membrane permeabilization in methicillin-resistant Staphylococcus aureus ATCC 15187 at 1 to 8 times MIC measured after 80 mins by PI staining based analysis relative to control; format: functional; conditions: 1.333 h
Summary of the method: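 Propidium iodide uptake measured over time in bacteria exposed to 1×, 2×, 4× and 8× MIC, with vancomycin 4× and 8× MIC and a blank control; percentage membrane permeabilization read up to 80 min.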

RAW264.7 = test: Cytotoxicity against mouse RAW264.7 cells up to 200 ug/ml incubated for 48 to 72 hrs by absorbance based assay; format: toxicity, cell-based; conditions: time 48-72 hrs, dose < 200 µg/ml
Summary of the method: (§2)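 MTT read-out: macrophage cells plated at 1 × 10^4 cells per well in DMEM with 10% FBS, 37 °C, 5% CO2; treatment 48 h and 72 h; 2.5 mg ml−1 MTT 3 h, formazan dissolved in DMSO, OD 570 nm; doxorubicin 10 μM control.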

Staphylococcus aureus [4] = test: Disruption of cell membrane integrity in Staphylococcus aureus ATCC 29213 assessed as red fluorescence at 1 to 2 times MIC incubated for 2.5 hrs by DAPI/PI staining based fluorescence microscopy; format: functional, organism-based
Summary of the method: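 S. aureus treated at 1× and 2× MIC, stained with DAPI (all cells) and PI (damaged membranes), imaged by fluorescence microscopy; vancomycin 2× MIC positive control; untreated blank.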

[5] = Tmax in male Balb/c mouse at 30 mg/kg, po by LC-MS/MS analysis; format: ADME, organism-based; conditions: in vivo
Summary of the method: (§3)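 Balb/c mice dosed 1 mg kg−1 intravenously or 30 mg kg−1 orally (2.5 mg kg−1 oral also given); plasma PK parameters derived.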

[6] = AUC (0 to infinity) in male Balb/c mouse at 30 mg/kg, po by LC-MS/MS analysis; format: ADME, organism-based; conditions: in vivo; summary of the method: as §3
J774.A1 = test: Cytotoxicity against mouse J774.A1 cells up to 200 ug/ml incubated for 24 hrs by absorbance based assay
[7] = AUC (0 to t) in male Balb/c mouse at 30 mg/kg, po by LC-MS/MS analysis; format: ADME, organism-based; conditions: in vivo; summary of the method: as §3
Staphylococcus aureus [8] = test: Antibacterial activity against methicillin-resistant Staphylococcus aureus ATCC 15187 incubated for 24 hrs by Alamar blue staining based microdilution method; format: functional
[9] = Cytotoxicity against mouse RAW264.7 cells incubated for 48 to 72 hrs by absorbance based assay; format: toxicity, cell-based; summary of the method: as §2
Staphylococcus aureus [10] = test: Additive antibacterial activity against Staphylococcus aureus ATCC 29213 assessed as fractional inhibitory concentration index at 0.02 ug/ml incubated up to 24 hrs in presence of ciprofloxacin by checkerboard analysis; format: functional; conditions: dose 0.02 µg/ml; summary of the method: as §1
Staphylococcus aureus [11] = test: Bactericidal activity against methicillin-resistant Staphylococcus aureus ATCC 15187 assessed as reduction in bacterial count at 1 to 4 times MIC by time-kill assay; format: functional, organism-based; conditions: time 2-24 hrs
Staphylococcus aureus [12] = test: Synergistic bactericidal activity against Staphylococcus aureus ATCC 29213 assessed as reduction in bacterial count at 0.02 ug/ml incubated up to 8 hrs in presence of vancomycin by time-kill assay; format: functional; conditions: dose 0.02 µg/ml
Summary of the method: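 Time-kill with compound combined with vancomycin at synergistic concentrations (from checkerboard FIC) against S. aureus; CFU followed up to 8 h and at 24 h.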

[13] = Cytotoxicity in human HepG2 cells incubated for 24 hrs by MTT assay; format: toxicity, cell-based
Summary of the method: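 HepG2 cells, 1 × 10^4 per well in DMEM/10% FBS, 24 h attachment; compounds 200 to 0.19 μg ml−1 for 24 h at 37 °C, 5% CO2; MTT 2.5 mg ml−1 for 3 h, formazan in DMSO, OD 570 nm; doxorubicin 10 μM control.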

[14] = AUC (0 to infinity) in male Balb/c mouse at 1 mg/kg, iv by LC-MS/MS analysis; format: ADME, organism-based; conditions: in vivo; summary of the method: as §3
[15] = Efflux ratio of permeability across basal to apical side over apical to basal side in human Caco-2 cells; format: ADME, cell-based
Staphylococcus aureus [16] = test: Induction of resistance development in methicillin-resistant Staphylococcus aureus ATCC 15187 at 0.5 MIC measured after […]; format: functional, organism-based; conditions: 0.5 M
Summary of the method: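 Bacteria serially passaged under sublethal drug exposure over 20 days, with MIC redetermined at each passage; vancomycin and norfloxacin as controls.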

Staphylococcus aureus [17] = test: Inhibition of biofilm formation of methicillin-resistant Staphylococcus aureus ATCC 15187 incubated for 27 hrs by absorbance based method; format: functional, organism-based
Staphylococcus aureus [18] = test: Disruption of pre-formed biofilms of Staphylococcus aureus ATCC 29213 at 4 to 6 times MIC incubated for 24 hrs by absorbance based method relative to control; format: functional
Staphylococcus aureus [19] = test: Inhibition of biofilm formation of Staphylococcus aureus ATCC 29213 incubated for 27 hrs by absorbance based method; format: functional, organism-based
[20] = Cmax in male Balb/c mouse at 30 mg/kg, po by LC-MS/MS analysis; format: ADME, organism-based; conditions: in vivo; summary of the method: as §3
Staphylococcus aureus [21] = test: Antibacterial activity against Ciprofloxacin-sensitive Staphylococcus aureus […] by Alamar blue staining based analysis; format: functional
Staphylococcus aureus [22] = test: Antibacterial activity against Staphylococcus aureus ATCC 29213 infected in mouse RAW264.7 cells assessed as bacterial eradication by colony counting method; format: functional, organism-based
Summary of the method: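 RAW 264.7 macrophages infected with S. aureus, then treated with compound at multiples of MIC non-toxic to the cells; intracellular bacterial load enumerated as CFU ml−1; vancomycin comparator; one-way ANOVA versus infection control.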

Staphylococcus aureus [23] = test: Antibacterial activity against Staphylococcus aureus SA-K2192 overexpressing TetK by Alamar blue staining based analysis; format: functional
[24] = Volume of distribution in male Balb/c mouse at 30 mg/kg, po by LC-MS/MS analysis; format: ADME, organism-based; conditions: in vivo; summary of the method: as §3
Staphylococcus aureus [25] = test: Additive antibacterial activity against methicillin-resistant Staphylococcus aureus ATCC 15187 assessed as fractional inhibitory concentration index at 0.075 ug/ml incubated up to 24 hrs in presence of vancomycin by checkerboard analysis; format: functional; conditions: dose 0.075 µg/ml; summary of the method: as §1
[26] = Volume of distribution in male Balb/c mouse at 1 mg/kg, iv by LC-MS/MS analysis; format: ADME, organism-based; conditions: in vivo; summary of the method: as §3

## CCCc1nn(C)c2c(Nc3ccc(O)cc3)nc(-c3ccc([N+](=O)[O-])o3)nc12
[1]
  half-life: 30 min
Staphylococcus aureus [2]
  fractional inhibitory concentration index (FICI): 0.7
Escherichia coli
  MIC: inactive
Staphylococcus aureus [3]
  Activity: 45%
RAW264.7
  Activity: Non-toxic
Staphylococcus aureus [4]
  Activity: Active
[5]
  Tmax: 30 min
[6]
  AUC(0-inf): 3150 ng·h/mL
J774.A1
  Activity: Non-toxic
[7]
  AUC(0-t): 3150 ng·h/mL
Staphylococcus aureus [8]
  MIC: 0.15 µg/mL (≈ 0.38 µM)
[9]
  IC50: > 100 µg/mL
Staphylococcus aureus [10]
  fractional inhibitory concentration index (FICI): 1
Staphylococcus aureus [11]
  Activity: Time-dependent-effect
Staphylococcus aureus [12]
  Activity: >10 log10CFU
[13]
  IC50 at 24 h: > 50 µg/mL
[14]
  AUC(0-inf): 94.8 ng·h/mL
[15]
  efflux ratio: 1.3
Staphylococcus aureus [16]
  Activity: inactive
Staphylococcus aureus [17]
  inhibition: Dose-dependent-effect
Staphylococcus aureus [18]
  Activity: 30%
Staphylococcus aureus [19]
  inhibition: Dose-dependent-effect
[20]
  Cmax: 2010 ng/mL
Staphylococcus aureus [21]
  MIC: 0.3 µg/mL (≈ 0.761 µM)
Staphylococcus aureus [22]
  Activity: Dose-dependent-effect
Staphylococcus aureus [23]
  MIC: 0.3 µg/mL (≈ 0.761 µM)
[24]
  Vd: 4.75 L/kg
Staphylococcus aureus [25]
  fractional inhibitory concentration index (FICI): 1
[26]
  Vd: 1.69 L/kg

— ChEMBL document CHEMBL6182837, “Discovery and biological evaluation of nitrofuranyl-pyrazolopyrimidine hybrid conjugates as potent antimicrobial agents targeting Staphylococcus aureus and methicillin-resistant S. aureus” (RSC Med Chem, 2025)
